Screening results from PubChem BioAssay.
pPAFAH FP inh: pPAFAH (human) enzyme inhibition; recombinant pPAFAH, FP-rhodamine probe fluorescence polarization; inhibition, % at 3.39 µM; Q13093; actives 1.5% (n = 330,000);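 active means inhibition above the mean inhibition across the screen plus 3 SD, cut at about 25% in these data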;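 further: inhibitors block binding of the rhodamine activity-based probe so polarization drops; 0% = enzyme with DMSO and 100% = wells lacking pPAFAH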
Target sequence (Q13093 whole entry, looked up): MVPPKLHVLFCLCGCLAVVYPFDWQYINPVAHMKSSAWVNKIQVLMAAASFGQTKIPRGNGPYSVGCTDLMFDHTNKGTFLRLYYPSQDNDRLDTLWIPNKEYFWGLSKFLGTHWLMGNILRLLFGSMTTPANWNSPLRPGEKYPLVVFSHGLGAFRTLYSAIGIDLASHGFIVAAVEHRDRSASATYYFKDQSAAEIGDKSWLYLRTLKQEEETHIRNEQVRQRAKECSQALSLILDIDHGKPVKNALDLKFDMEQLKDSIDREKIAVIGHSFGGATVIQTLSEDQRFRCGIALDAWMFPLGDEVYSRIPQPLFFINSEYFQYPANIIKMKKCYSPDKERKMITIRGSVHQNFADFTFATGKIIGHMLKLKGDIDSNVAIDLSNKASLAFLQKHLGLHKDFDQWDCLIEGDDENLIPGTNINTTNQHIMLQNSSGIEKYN
SIAE primary: human SIAE inhibition, primary screen; Q9HAT2; SIAE FP-Rh probe binding, fluorescence polarization; inhibition, % at 9.66 µM; actives 0.69% (n = 370,000); AID 1053197;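 active means inhibition above a cutoff: mean of compounds within the control limits plus 3 SD of those, cut at about 17% in these data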;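 further: 0% = plate median of compound wells and 100% = probe without SIAE protein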
HTRA1 inh: inhibitors of human serine peptidase HTRA1; recombinant HTRA1, FP-rhodamine activity-based probe, fluorescence polarization; inhibition, % at 5.96 µM; actives 0.5% (n = 340,000); AID 504803; in the data active means inhibition above about 36%;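 further: 0% = enzyme with DMSO and 100% = wells lacking enzyme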
mABHD4 FP: inhibits mouse alpha/beta hydrolase domain 4; Q8VD66; purified mABHD4, FP-Rh probe fluorescence polarization; actives 0.54% (n = 370,000); AID 720543; inhibition, % at 8.92 µM;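 active means inhibition exceeding the mean over every tested compound plus 3 SD, cut at about 30% in these data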;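 further: 0% = plate median of compound wells and 100% = S159A mutant with DMSO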
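Assay system: Wild-type mouse ABHD4 protein | Medium: HEPES pH 7.0 buffer, 150 mM NaCl, 0.01% Pluronic F-127 | Incubation: Enzyme–compound pre-incubation 45 min, then probe 60 min, both 25 °C | Technique: Fluorescence polarization with parallel and perpendicular emission, 525/598 nm | Evaluation: % inhibition of FP-Rh probe binding versus controls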
TCR CD3 inh: inhibitors of human TCR-CD3 interaction | inhibition, % at 9.4 µM | TAMRA-labeled TCR probe fluorescence, biochemical | actives 0.37% (n = 360,000) | AID 651800; in the data active means inhibition above about 19%;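 further: recombinant mutant TCR 2C K166C tagged with TAMRA read by polarization; 0% = receptor in buffer alone and 100% = receptor with positive control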
SIAE inh conf: human SIAE inhibition, confirmation | SIAE FP-Rh activity-based probe, fluorescence polarization | inhibition, % at 9.66 µM | shares compounds with SIAE primary | actives 13% (n = 2,300);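 active means mean inhibition of the replicates above the hit cutoff set in the primary screen, cut at about 17% in these data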;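 further: 0% = SIAE with DMSO and probe and 100% = probe without SIAE; inhibitors lower polarization as more probe stays unbound to SIAE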
Active calls of the source: *; nt = no result shown. Compounds with a hit are over-represented: about 2.3% of the library has one in this group of screens.

SMILES | pPAFAH FP inh | SIAE primary | HTRA1 inh | mABHD4 FP | TCR CD3 inh | SIAE inh conf
Nc1ccc(C(=O)N/N=C/c2cn(Cc3ccccc3F)c3ccccc23)cc1 | nt | 20* | -2 | 13 | 2 | 10
COC(=O)C1=C(C)N(Cc2ccc(C(F)(F)F)cc2)C(=NCc2ccccc2)NC1c1ccc(Cl)cc1 (stereo not drawn) | nt | 4 | nt | 20 | 8 | nt
COc1ccccc1N1CCN(C2CCCN(Cc3cccc(O)c3)C2)CC1 (stereo not drawn) | 2 | 17* | -6 | 4 | 3 | 5
COC(=O)[C@]1(C)CN(C(=O)OC(C)(C)C)C2=C1C(=O)C[C@](C)(C(=O)OC(C)(C)C)C2 | nt | 5 | nt | 4 | nt | nt
CC[C@H](C)[C@@H](CO)NC(=O)[C@H]1O[C@@H](n2ccc(=O)[nH]c2=O)[C@H](O)[C@@H]1O | nt | 88* | nt | 6 | 1 | 78*
Cc1cc2c(cc1C)NC1=C(N2)OC(c2cccc(O)c2)C1=O (stereo not drawn) | 5 | 28* | -2 | -2 | -4 | -10
Cc1nc(SCC(=O)N2CCN(C(=O)c3cccs3)CC2)c2c(C)c(C)sc2n1 | nt | 17* | 2 | -3 | -10 | 0
Oc1ccc(NC(=S)N=Nc2c(O)[nH]c3ccccc23)cc1 | 10 | 19* | 14 | 19 | 3 | -6
COc1cccc(OCC(O)CN2CCN(c3ccc(Cl)cc3)CC2)c1 (stereo not drawn) | 11 | 19* | 1 | -5 | 1 | 0
O=C(CSc1ncccn1)N(Cc1cccnc1)C(CCc1ccccc1)c1nc2ccccc2[nH]1 (stereo not drawn) | nt | -2 | nt | 1 | -4 | nt
Cc1[nH]n(-c2ccccc2)c(=O)c1N=Nc1ccccc1C(=O)O | 8 | 3 | -4 | 19 | 4 | nt
COc1cccc(-c2noc(C(C)n3nc(C)c([N+](=O)[O-])c3C)n2)c1 (stereo not drawn) | -7 | 34* | -7 | -13 | 0 | -1
CCCCNC(=O)C[C@H]1C(=O)N(Cc2ccc(OC)cc2)C2=CCCCC[C@@]21C(=O)OC | nt | 0 | nt | 2 | nt | nt
O=C(c1cc(Cl)ccc1F)N1CCCC(Nc2ccc3c(c2)OCCO3)C1 (stereo not drawn) | 7 | 17* | 0 | 2 | 2 | 0
COc1ccc(C/C(C)=N/NC(=O)c2cccnc2)cc1 | 1 | 18* | 1 | 8 | 5 | 1
O=C(c1ccco1)N1CCN(CCCCN2C(=O)c3ccccc3C2=O)CC1 | 1 | 5 | -2 | 1 | -3 | nt
O=C(NC1CCCCN(Cc2cccc(C(F)(F)F)c2)C1=O)c1ccc(COc2ccccc2)cc1 (stereo not drawn) | nt | -6 | nt | -12 | nt | nt
COc1ccc(Nc2nnc(SC(C(=O)Nc3cc(C)ccc3C)c3ccccc3)s2)cc1 (stereo not drawn) | 2 | 16 | 2 | -2 | 13 | nt
CN1C(=O)C[C@@](C#N)(C(=O)Nc2nc3ccc(F)cc3s2)[C@H]1c1ccccc1 | nt | 2 | nt | 0 | nt | nt
Cc1ccc(/C=C/c2nc3ccccc3[nH]2)o1 | 5 | 24* | 2 | 9 | 2 | -7
CCSC1=C(C#N)C(c2ccc(C)o2)CC(=O)N1 (stereo not drawn) | 2 | -1 | 1 | -6 | 6 | nt
Cc1nc(N2CCN(S(=O)(=O)c3ccc(Br)cc3)CC2)c2c(C)c(C)sc2n1 | 5 | 19* | -5 | 2 | 4 | -7
O=C(NC1CCCCN(Cc2cccc(Cl)c2)C1=O)c1ccc(F)cc1 (stereo not drawn) | nt | -3 | nt | -1 | nt | nt
COc1ccc(CCN2C(=O)CC(C(N)=O)SC2=Nc2ccc(F)cc2)cc1OC (stereo not drawn) | 0 | 20* | 6 | 3 | 2 | -5
COc1ccc(Nc2nc(-c3sc(N)nc3C)cs2)cc1 | 16 | 11 | 34 | 6 | -4 | nt
SMILES | pPAFAH FP inh | SIAE primary | HTRA1 inh | mABHD4 FP | TCR CD3 inh | SIAE inh conf
O=C(Nc1cc2c3c(c1)CC(=O)N3CCC2)C1CC1 | 1 | 20* | -2 | -1 | -6 | -1
CC(=O)c1ccc(CCCCCCCCCC(=O)O)s1 | 10 | 7 | 1 | 6 | 4 | nt
Cc1ccnc(NC(=O)c2cccc(S(=O)(=O)NCc3ccccc3)c2)c1 | -10 | 21* | -20 | -8 | 3 | -3
COc1cc(/C=N/N=C2/NC(=O)C(c3ccccc3)S2)ccc1O (stereo not drawn) | 20 | 19* | 6 | 21 | 9 | 9
O=C(/C=C/c1ccccc1)NC(=S)Nc1ccccc1O | 5 | 24* | -15 | 0 | 10 | -3
Cn1ncc(Br)c1N1C(=O)CCC1=O | 4 | 20* | nt | -1 | -3 | 2
O=C(NCC(=O)N1CCCCCCC1)c1ccc(Cl)cc1 | -3 | 5 | -2 | 1 | 5 | nt
O=C1CCC(C(=O)Nc2cccc(S(=O)(=O)Nc3ccccc3F)c2)=NN1 | 6 | 24* | 1 | 7 | 2 | 3
Cc1ccc(-c2cnc(SCCNC(=O)c3ccco3)[nH]2)cc1 | 0 | 17* | 3 | -6 | -1 | 1
Cc1ccc(-n2c(SCc3c(Cl)cccc3Cl)nnc2-c2ccco2)cc1 | nt | -1 | nt | -9 | nt | nt
CC(C)C[C@@H](CN1CCC[C@H]1CN1C(=O)C(=O)NC[C@@H]1Cc1ccccc1)N1C[C@H](Cc2ccc(O)cc2)N(CC2CCCCCC2)C(=O)C1=O | nt | -5 | nt | -4 | 2 | nt
COc1ccc(-c2cc(C(=O)N/N=C/C(C)=C\c3ccco3)[nH]n2)cc1 | nt | -15 | nt | -24 | nt | nt
CCC(=O)c1c(CC)c2n3c1CC[C@H]3CCC2 | 0 | 17* | 11 | 3 | -5 | 4
CCCCC[C@@H](C)N1C[C@@H](COCc2ccccc2)Oc2cc(N3CC[C@H](N(C)C)C3)ccc2S1(=O)=O | nt | 14 | nt | 20 | -1 | nt
CNC(=O)c1c(NC(=O)c2ccc(S(=O)(=O)N3CCCCC3C)cc2)sc2c1CCN(C)C2 (stereo not drawn) | -1 | 17* | -2 | -1 | 4 | 6
COCCNC(=O)c1nc2ccccc2s1 | -9 | 19* | 4 | 0 | -1 | -2
Cc1ccc2ccc(C(Nc3ccccc3)c3ccc(Cl)cc3)c(O)c2n1 (stereo not drawn) | nt | -1 | nt | -11 | 3 | nt
O=C(CSc1nnc(CN2CCOCC2)n1-c1ccc(Cl)cc1)Nc1cc(Cl)ccc1O | 0 | 27* | -4 | -4 | 7 | -13
O=C(N/N=C\c1ccccc1F)c1ccc(-c2ccccc2)cc1 | nt | -24 | -13 | -17 | 10 | nt
Oc1ccccc1C=NNc1nc2ccccc2s1 | nt | 6 | 13 | 10 | 0 | nt
O=C(O)c1cccc(N2C(=O)c3cccc4cccc(c34)C2=O)c1 | nt | 3 | -2 | -5 | -5 | nt
C/C(=N\NC(=S)NC(C)C)c1cccc([N+](=O)[O-])c1 | 3 | 20* | 6 | 1 | 7 | -1
NCCNCCNCCN | -5 | -2 | 0 | 3 | -4 | nt
